Compound activity deposited in PubChem BioAssay by several laboratories.
Neddyl block – blocks human cullin neddylation. P61081+Q13564. TR-FRET cullin neddylation, biochemical. inhibition, % at 25 µM. hit rate 0.58% among 360,000. AID 651699; in the data active = inhibition above about 36%
UBC13 polyUb – human UBC13 polyubiquitination inhibition; hit rate 0.47% among 330,000; AID 485273; P61088; inhibition, % at 20 µM; UBC13 polyubiquitin chain formation, TR-FRET; in the data active = inhibition above about 45%, passing the limit was not always enough
Target sequence (P61088 whole entry, looked up): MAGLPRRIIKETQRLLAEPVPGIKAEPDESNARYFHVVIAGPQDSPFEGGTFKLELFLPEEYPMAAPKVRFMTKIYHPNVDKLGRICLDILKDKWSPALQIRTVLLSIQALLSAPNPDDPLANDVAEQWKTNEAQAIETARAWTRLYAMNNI
SR-BI HDL uptake – blocks mouse SR-BI lipid uptake from DiI-HDL. ldlA[mSR-BI] CHO cells, DiI-HDL uptake fluorescence, 3 h. Q61009. hit rate 0.96% among 320,000. inhibition, % at 12.5 µM;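 active = mean replicate inhibition of at least 70% and a set share of replicates each scoring 70 or more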;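 also: 0% = median of neutral control wells and 100% = median of positive control wells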
SR-BI uptake up – SR-BI HDL lipid transfer activation; activation, % at 12.5 µM; AID 504775; hit rate 0.096% among 320,000; CHO ldlA[mSR-BI] cells, DiI-HDL uptake fluorescence, 3 h; 100 = double the neutral-control signal;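 active = mean replicate activation of at least 60% and every replicate at or above 60%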;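 also: 0% = median plate neutral-control signal and 100% = twice that signal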
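System: CHO ldlA[mSR-BI] cells / Medium: HEPES-buffered (25 mM, pH 7.4) F12 plus 0.5% BSA / Probe or stimulus: labelled HDL, 10 µg/mL / Doses: single compound concentration, delivered by pin transfer / Schedule: 3 h, 37 °C / Measured by: DiI fluorescence, bottom read / Measure: cell-associated DiI fluorescence as measure of HDL uptake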
Active calls of the source: *; . = not tested or not shown. Most compounds without a hit are left out; they make up all but 1.9% or so of the library.

SMILES | Neddyl block | UBC13 polyUb | SR-BI HDL uptake | SR-BI uptake up
Oc1c(Cl)cc(Cl)cc1/C=N/NC(=S)NC1CC2C=CC1C2 (stereo not given) | . | -10 | 98* | -98
O=C(c1ccccc1)N1CCN(c2ccc(N3CCOCC3)nn2)CC1 | 63* | 6 | -12 | 12
O=C(CSc1nc2ccccc2c(=O)n1Cc1ccccc1)NCc1ccco1 | -194 | 6 | 2 | -2
CCOC(=O)COc1c(Br)cc(/C=C2\SC(=O)N(CC(=O)N3CCCC3)C2=O)cc1OC | -35 | -11 | 72* | -72
COc1ccccc1C(=O)N1CCN(c2ccc(N3CCOCC3)nn2)CC1 | . | 10 | -3 | 3
C#CCOCCOCCOCCNc1nc(N2CCN(C(=O)CCCCCCCCCCNC(=O)[C@H](CCCCN)n3cc(C)nn3)CC2)nc(N2CCN(C(=O)CCCCCCCCCCNC(=O)[C@H](CCCCN)n3cc(CCCC(=O)O)nn3)CC2)n1 | -20 | 114* | -29 | 29
CC(=O)c1cccc(NC(=O)c2ccc3ccccc3c2)c1 | -22 | 10 | 72* | -72
CC1CCN(c2nc(-c3ccncc3)nc3ccccc23)CC1 | 11 | 25 | 80* | -80
Cc1[nH]c2ccccc2c1/C=N/NC(N)=S | -13 | -6 | 86* | -86
Oc1csc(Cc2nc(-c3ccc(-c4ccccc4)cc3)cs2)n1 | 16 | -2 | 31 | -31
CC(C)(C)[C@H]1COC(=O)CC/C=C\C[C@@H](CC(=O)N(CCO)Cc2ccccc2)C(=O)N1 | -20 | 6 | -9 | 9
N#CCCn1cc(/C=N/NC(N)=S)c(-c2ccccc2)n1 | -6 | 35 | 79* | -79
Cc1nnn(-c2nonc2N)c1C(=O)N/N=C/c1ccccc1O | 15 | -7 | 57 | -57
Cc1noc(C)c1COc1ccc(C(=O)NNC(=O)c2ccccc2O)cc1 | 16 | 19 | 95* | -95
Cc1ccc(C)c(Cn2c(O)c(N=NC(=S)Nc3ccccc3F)c3ccccc32)c1 | -3 | -29 | 84* | -84
COc1cc(OC)cc(-c2c(-c3cccs3)c3cc(-c4ccc5cc[nH]c5c4)ccc3n2C)c1 | . | 38 | 109* | -109
COc1ccc2nc3ccccc3[n+]([O-])c2c1 | 47* | . | 18 | -18
COc1ccc(C(=O)NCCNc2nc3c(C)cccc3cc2C#N)cc1OC | 39* | 8 | 45 | -45
COc1ccc(C(=O)Nc2ccc(Nc3ccccc3)cc2)cc1[N+](=O)[O-] | -11 | 3 | 55 | -55
COc1cc(C(=O)Nc2ccc(NC(C)=O)cc2)ccc1OCc1ccccc1 | 32 | 3 | 78* | -78
O=C(N/N=C/c1ccc2c(c1)OCO2)c1ccc2c(c1)OCCO2 | -8 | -12 | 2 | -2
COc1cc(/C=C/C(=O)OCC(=O)c2c(N)n(C)c(=O)n(C)c2=O)ccc1OCC#N | 34 | 3 | 71* | -71
Cn1c2ccccc2c2cc(/C=N/NC(=O)c3ccc(O)cc3O)ccc21 | 68* | -5 | 15 | -15
Cc1cccc2sc(NNC(=O)c3ccc(S(=O)(=O)N4CCCC(C)C4)cc3)nc12 (stereo not given) | 26 | . | 128* | -128
CCN1/C(=C/c2ccc3cc(C)cc(C)c3[n+]2CC)Sc2cc(C)ccc21 | -306 | . | 68 | -68
SMILES | Neddyl block | UBC13 polyUb | SR-BI HDL uptake | SR-BI uptake up
CCCc1nc2c3ccccc3ccn2c1Cc1ccccc1 | 27 | . | . | .
COc1ccc2nc(NC(=O)C3CC(=O)N(c4ccc5c(c4)OCCO5)C3)sc2c1 (stereo not given) | 6 | -2 | 24 | -24
O=C(N/N=C/c1ccc([N+](=O)[O-])o1)c1cc(-c2cccc(Br)c2)nc2ccccc12 | -12 | -2 | 105* | -105
O=C1c2ccc3c4c(ccc(c24)C(=O)N1c1ccc2ccccc2c1)CC3 | 14 | 18 | 15 | -15
CN(C)CCN1CCN(C2CN(Cc3ccc([N+](=O)[O-])cc3)S(=O)(=O)C2)CC1 (stereo not given) | -17 | . | . | .
Cc1sc2nc(CSC(C)C(=O)NC3(C#N)CCCCC3)[nH]c(=O)c2c1C (stereo not given) | 18 | 3 | 1 | -1
Cn1c(O)c(/C=N/NC(=O)c2cc3ccccc3cc2O)c2ccccc21 | . | -6 | . | .
COc1ccccc1NS(=O)(=O)c1cc([N+](=O)[O-])ccc1N/N=C/c1sc(N2CCOCC2)nc1-c1ccccc1 | -40 | . | 41 | -41
CCCCn1nc(NC(=O)c2cccs2)c2cc3cc(OC)ccc3nc21 | . | 5 | 82* | -82
COc1ccc([N+](=O)[O-])cc1NC(=O)C(C)N(C)Cc1ccc(Br)cc1 (stereo not given) | -4 | -2 | 75* | -75
CCOC(=O)Cc1csc(N/N=C\c2ccc(N(C)C)cc2)n1 | 8 | -6 | 11 | -11
COc1cc(OC)c2c(-c3ccccc3)cc(=O)oc2c1C(CCN1CCOCC1)c1ccc2c(c1)OCO2 (stereo not given) | 34 | . | 6 | -6
COc1ccc(NC(=O)c2cc(C3CCCCN3C(=O)c3ccc(NC(C)=O)cc3)on2)c(C)c1 (stereo not given) | 3 | . | . | .
COc1ccc(NS(=O)(=O)c2cccc(C(=O)OCC(=O)N3CCN(c4ccc(OC)cc4)CC3)c2)cc1 | -2 | -1 | 56 | -56
COCCNC(=O)COC(=O)c1cc(-c2ccc(OC)cc2)nc2ccccc12 | 44* | 13 | 25 | -25
C#CCOCCOCCOCCNc1nc(N2CCN(C(=O)[C@H]([C@@H](C)CC)n3cc(CCCN=C(N)N)nn3)CC2)nc(N2CCN(C(=O)[C@H]([C@@H](C)CC)n3cc(CCCN=C(N)N)nn3)CC2)n1 | . | 25 | . | .
COc1ccc(CCNC(=O)c2ccc(CNS(=O)(=O)c3cc(C)ccc3C)cc2)cc1OC | -7 | 5 | 79* | -79
COc1ccc(-c2nc(-c3ccc(O)cc3O)cs2)cc1OC | -28 | . | 91* | -91
O=c1cc(N2CCOCC2)[nH]c(=O)n1Cc1ccc(F)cc1 | 7 | 0 | -231 | 231*
CCOC(=O)N1CCN(C(=O)C2CCN(C(=O)c3ccc(C(C)(C)C)cc3)CC2)CC1 | -4 | 3 | . | .
COc1ccc(OC)c(/C=C/C(=O)NC2=NCCS2)c1 | 42* | 17 | 25 | -25
COC(=O)c1ccc2c(c1)C(C)(C)C(/C=C/c1ccccc1O)=[N+]2C | . | -105 | 76* | -76
CCN(CC)c1ccc(/C=N/NC(=O)c2ccc3c(c2)OCCO3)cc1 | . | -2 | 22 | -22
CN(Cc1ccc(F)cc1)S(=O)(=O)c1ccc2[nH]c(=O)[nH]c2c1 | 0 | . | . | .
O=C(CN1CCN(Cc2ccccc2)CC1)Nc1ccc(Br)cc1 | 7 | 3 | -10 | 10
Cc1ccc(C(=O)NC(=S)NNC(=O)c2ccccc2O)cc1 | -1 | 7 | 112* | -112
O=C(Cc1ccc(Br)cc1)N(Cc1ccccc1)c1ccccn1 | 0 | 6 | -9 | 9
Cc1cccc(C)c1OCC(=O)NNC(=S)NC(=O)C1CC1 | 2 | 85* | 2 | -2
COc1cc2ccnc(C=O)c2cc1OC | 2 | . | . | .
